The conditions of series [1]: cited from earlier work.
The nature of series [2]: Pharmacokinetics, HPLC analysis of plasma. Format: in vivo, Fisher 344 rats.
Series [3] concerns NF-κB subunit p65. In words: Immunofluorescent staining of phospho-p65 in colon sections of AOM rats. The class given is in vivo, rat. Particulars: AOM study, 40 weeks. In outline: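 Colons from rats killed at week 40 were formalin-fixed and paraffin-embedded; 4 μm sections cut. Antigen retrieval by microwaving 15 min in 0.01 mol/l citrate, pH 6.0. Blocked with 5% donkey serum 30 min. Rabbit anti-phospho-p65 (Ser276) with mouse anti-β-catenin, or control IgG, applied overnight at 4°C. Fluorescent donkey secondaries 1 h at room temperature. Viewed by fluorescence microscopy.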

The format of series [4] is in vivo, Fisher 344 rats. Particulars: 7 days. The essentials: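 Male Fisher 344 rats, 8–9 weeks old, 7 per group. […] Killed by CO2 1 h after the last dose. Stomach, small intestine and colon inspected for ulcers under magnification, then formalin-fixed for histology. Heart, liver, lung and kidney collected for toxicity analysis.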
In series [5] the test system is β-catenin. In words: Western blot of β-catenin in nuclear extracts of HCT116 cells. Format: cell-based, human. In outline:
(§1)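 HCT116 cells grown in RPMI-1640. Cytoplasmic and nuclear fractions prepared by lysis, with NP-40 added at a later step; supernatant taken as cytoplasm. Nuclei washed, then resuspended in extraction buffer and pelleted. Standard western blot. Probes: rabbit anti-phospho-p65 (Ser276) for p65; mouse anti-β-catenin for β-catenin.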

For series [6], the system named is NF-κB subunit p65. In words: Western blot of p65 in nuclear extracts of HCT116 cells. The class given is cell-based, human. In outline: as §1
In general terms: In western blotting, separated proteins are transferred to a membrane and probed.

The subject of series [7] is β-catenin. The experiment in a line: Immunofluorescent staining of β-catenin in colon sections of AOM rats. The class given is in vivo, rat. Particulars: AOM study, 40 weeks.
Another series deals with PGE2. The experiment in a line: PGE2 in culture media of LPS-stimulated macrophages by ELISA. Format: cell-based, mouse. Particulars: RAW 264.7 macrophages, 130 μM for 12 h, then LPS 100 ng/ml overnight. In outline:
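RAW 264.7 mouse macrophages grown in DMEM. 1.5×10⁶ cells pre-incubated 12 h with test compound at 130 μM, then stimulated with LPS 100 ng/ml overnight. PGE2 in culture media measured by ELISA. Mean ± SEM, ANOVA.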
(In general: An ELISA detects its analyte on a solid surface through an enzyme-linked reagent.)

Series [8] has as its system AOM-induced colonic ACF and tumors. The class given is in vivo, Fisher 344 rats. The conditions noted are these: for Weight: average ± SE. The essentials: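 Male Fisher 344 rats, 3–4 weeks old, about 90 g, acclimated 1 week. AOM 15 mg/kg or saline given s.c. once weekly for 2 weeks. […] Rats weighed weekly. Week-20 colons formalin-fixed 24 h, stained with 0.2% methylene blue 3–5 min; ACF counted microscopically. Week-40 tumors counted; long and short diameters measured. Mean ± SEM, ANOVA.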

The mark [9] stands for this setting: 20 weeks, saline, diet IBU 500 ppm or p-IBU 900 ppm.
Where [10] appears, read: 40 weeks, saline, diet IBU 500 ppm or p-IBU 900 ppm.

Where two headings read alike, the source gives them in different places.

For the molecule `CC(C)Cc1ccc(C(C)C(=O)OCCN(C)C)cc1.Cl` (stereo not drawn) [ibuprofen-O(CH2)2N(CH3)2HCl], in series [1], the “GI toxic side effects compared to the parent molecule” value was “decreased”.

On to `CC(C(=O)O)c1ccc(C(O)C(C)C)cc1` (stereo not drawn) [1-OH-ibuprofen], for which the “plasma level of metabolite” value in series [2] (20 weeks (first value)) is 4000 nM; in series [2] (40 weeks), “undetectable”.

For `CC(C)Cc1ccc(C(C)C(=O)O)cc1` (stereo not drawn) [ibuprofen, Ibuprofen], in the series on NF-κB subunit p65 [3], the “effect on phosphorylation of p65 (NF-κB activation)” value is on record as “not ibuprofen inhibited”. Moreover, the “rats with stomach ulceration” value in [4] (ibuprofen 670 mg/kg by gavage, 7 rats) is on record as 85.7%. Further, the “ulceration in stomach or intestine” value in series [4] (low dose by gavage) was “did not lead to ulceration”. Further, in the series on β-catenin [5], the “β-catenin levels in nuclear extracts compared to vehicle-treated control” value is given as “markedly decreased”. The “nuclear translocation of the NF-κB subunit p65 (NF-κB activation)” value in the series with NF-κB subunit p65 [6] is “inhibitory effect was not observed”. In the series on β-catenin [7], the “effect on AOM-induced β-catenin cytoplasmic accumulation and nuclear translocation” value is recorded as “reduced”. For the same molecule, the “suppression of PGE2 production compared to LPS-treated control” value with PGE2 was 84.1%. In [8] (20 weeks, AOM, diet IBU 500 ppm or p-IBU 900 ppm), this molecule yielded a Weight of 406±118.91. For the same molecule, in series [8] (setting [9]), the “ACFs (ACF multiplicity)” value stood at 0, the Tumors is reported as 0 and the Weight stood at 416±6.11. The Weight in series [8] (40 weeks, AOM, diet IBU 500 ppm or p-IBU 900 ppm) is recorded as 432±8.84. Also, in series [8] (setting [10]), the ACFs worked out at 0, the “Tumors (tumor multiplicity)” value worked out at 0 and the Weight is 431±15.43. Besides, the “reduction of the multiplicity of ACF compared with vehicle” value in [8] (week 20, AOM rats, diet ibuprofen 500 ppm or p-ibuprofen 900 ppm) is reported as 37.9%. The “reduction of the multiplicity of colon tumors compared with vehicle” value in series [8] (week 40, AOM rats, diet ibuprofen 500 ppm or p-ibuprofen 900 ppm) amounted to 56.6%.

For `CC(C)Cc1ccc(C(C)C(=O)O[C@@H]2O[C@H](C(=O)O)[C@@H](O)[C@H](O)[C@H]2O)cc1` (stereo partly drawn) [ibuprofen-glucuronide], the “plasma level of metabolite” value in [2] (20 weeks (first value)) and in series [2] (40 weeks) was 1000 nM each time.

On to `CC(Cc1ccc(C(C)C(=O)O)cc1)C(=O)O` (stereo not drawn) [carboxy-ibuprofen], for which the “plasma level of metabolite” value in [2] (20 weeks (first value)) and in [2] (40 weeks) was 3000 nM in each case.

With `CC(C)Cc1ccc(C(C)C(=O)NCC(=O)O)cc1` (stereo not drawn) [ibuprofen-NHCH2COOH], the “GI toxic side effects compared to the parent molecule” value in series [1] is given as “decreased”.

`CC(C(=O)O)c1ccc(CC(C)(C)O)cc1` (stereo not drawn) [2-OH-ibuprofen]: the “plasma level of metabolite” value in series [2] (group fed a diet of ibuprofen) was 99000 nM; in series [2] (group fed a diet of p-ibuprofen) it was 102000 nM.
